Molecules are shown by their SMILES.

The species named for test [1] is Homo sapiens. As to the kind of experiment: Inhibition of mRNA splicing of human SMN2 exon 7 transfected in HEK293H cells assessed as compound concentration required to increase full-length SMN2 mRNA level by 1.5 times after 24 hrs by RT-qPCR analysis relative to GAPDH. Format: cell-based. The essentials:
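HEK293H cells stably carrying the SMN2 minigene (exon 6 to 5' exon 8 fused to firefly luciferase) were plated and held for 6 h, then treated 24 h in duplicate at varying concentrations (0.5% DMSO). Full-length minigene mRNA and GAPDH were quantified by TaqMan RT-qPCR using actual PCR efficiencies. Results were normalized to GAPDH and DMSO and expressed as fold change versus DMSO.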
For orientation: Real-time PCR tracks product formation cycle by cycle.

The species named for test [2] is Homo sapiens. Kind of test: Inhibition of mRNA splicing of SMN2 exon 7 in GM03813 fibroblasts derived from SMA patient assessed as compound concentration required to increase SMN protein level by 1.5 times after 24 hrs by HTRF assay.
The species entered for test [3] is Homo sapiens. Kind of test: Inhibition of mRNA splicing of SMN2 exon 7 in GM03813 fibroblasts derived from SMA patient assessed as maximum fold increase of SMN protein level by 1.5 times after 24 hrs by HTRF assay relative to control. A general note: TR-FRET usually uses a lanthanide donor and a delayed reading to cut background.

For the compound `CCc1nc(C)cn2cc(-c3cc4ccc(N5CCNCC5)cc4oc3=O)nc12`, the figures for the EC1.5 in test [1] and in test [2] were 10 nM and 210 nM, respectively.

As for `Cc1cn2nc(-c3cc(=O)n4cc(C5CCN(C)CC5)ccc4n3)cc2c(C)n1`, the results for the EC1.5 in test [1] and in test [2] were 53 nM and 210 nM, respectively.

As to `Cc1cn2cc(-c3cc4ccc(N5CCNCC5)cc4oc3=O)nc2cn1`, the EC1.5 in test [1] came to 2 nM; in test [2] it was 5 nM.

Take `Cc1cn2nc(-c3cc(=O)n4cc(N5CCN[C@@H](C)C5)ccc4n3)cc2c(C)n1`: the EC1.5 in test [1] worked out at 19 nM; in test [2] it was 160 nM.

For `O=c1oc2cc(N3CCNCC3)ccc2cc1-c1nc2ccccc2[nH]1`, the EC1.5 was 430 nM in test [1] and > 10000 nM in test [2]. For the same compound, the fold change (FC) in test [3] turned out to be 1.2.

Consider `Cc1cn2cc(-c3cc4ccc(N5CCN6CCC[C@H]6C5)cc4oc3=O)nc2c(C)n1`, for which the EC1.5 is 21 nM in test [1] and 66 nM in test [2].

With `CCN1CCN(c2ccc3cc(-c4cn5cc(C)nc(C)c5n4)c(=O)oc3c2)CC1`, the EC1.5 came out at 10 nM in test [1] and 62 nM in test [2].

As for `O=c1oc2cc(N3CCNCC3)ccc2cc1-c1cn2ccncc2n1`, the EC1.5 came out at 70 nM in test [1] and 120 nM in test [2].

Consider `Cc1cc2cc(-c3cc4ccc(N5CCNCC5)cc4oc3=O)oc2c(C)n1`, for which the EC1.5 in test [1] turned out to be 4 nM; in test [2] it was 16 nM.

As to `Cc1cn2cc(-c3cc(=O)n4cc(N5CCNCC5)ccc4n3)nc2c(C)n1`, the EC1.5 amounted to 180 nM in test [1] and 430 nM in test [2].

As to `O=c1oc2cc(N3CCNCC3)ccc2cc1-c1nc2ccccc2s1`, the EC1.5 is 1000 nM in test [1] and > 10000 nM in test [2]. Besides, the fold change (FC) in test [3] came to 1.

As for `O=c1oc2cc(N3CCNCC3)ccc2cc1-c1ccccc1`, the EC1.5 in test [1] was > 32000 nM; in test [2], > 10000 nM. Also, the fold change (FC) in test [3] was 1.

As for `Cc1cn2cc(-c3cc4ccc(N5CCN[C@@H](C)C5)cc4oc3=O)nc2c(C)n1`, the EC1.5 in test [1] amounted to 1 nM; in test [2], 5 nM.

As to `Cc1cn2cc(-c3cc4ccc(N5C[C@H]6CNC[C@H]6C5)cc4oc3=O)nc2c(C)n1`, the EC1.5 was 1 nM in test [1] and 13 nM in test [2].

Take `Cc1cn2nc(-c3cc4ccc(C5CCN(C)CC5)cc4oc3=O)cc2c(C)n1`: the EC1.5 in test [1] and in test [2] was > 10000 nM in each case.

`Cc1cn2cc(-c3cc4ccc(CCCN(C)C)cc4oc3=O)nc2c(C)n1`: the EC1.5 in test [1] came out at 58 nM; in test [2], 220 nM.

Regarding `O=c1oc2cc(N3CCNCC3)ccc2cc1-c1cn2ccsc2n1`, the EC1.5 in test [1] is 110 nM; in test [2] it was 360 nM. The fold change (FC) in test [3] was found to be 1.5.

As to `Cc1cn2nc(-c3cc(=O)n4cc(N5CCN(C6CC6)CC5)ccc4n3)cc2c(C)n1`, the values for the EC1.5 in test [1] and in test [2] were 380 nM and 690 nM, respectively.

As to `Cc1cn2cc(-c3cc(=O)n4cc(N5CCNCC5)ccc4n3)cc(C)c2n1`, the EC1.5 came to 48 nM in test [1] and 60 nM in test [2].

With `Cc1cc2oc(-c3cc4ccc(N5CCNCC5)cc4oc3=O)cc2c(C)n1`, the values for the EC1.5 in test [1] and in test [2] were 1500 nM and > 10000 nM, respectively.

Turning to `Cc1cn2nc(-c3cc(=O)n4cc(N5CCC(N(C)C)CC5)ccc4n3)cc2c(C)n1`, the EC1.5 came out at 20 nM in test [1] and 130 nM in test [2].

As for `CCc1ccc2nc(-c3cc4ccc(N5CCNCC5)cc4oc3=O)cn2c1`, the results for the EC1.5 in test [1] and in test [2] were 2700 nM and > 10000 nM, respectively.

On to `COc1ccc(-c2cnc3cc(N4CCNCC4)ccn3c2=O)cc1OC`, for which the EC1.5 in test [1] was 3200 nM; in test [2] it was > 10000 nM. In addition, in test [3], the fold change (FC) came out at 1.

For `Cc1cn2cc(-c3cc4ccc(N5CCN(C(C)(C)C)CC5)cc4oc3=O)nc2c(C)n1`, the EC1.5 in test [1] was 59 nM; in test [2], > 10000 nM.

As to `Cc1ccc2nc(-c3cc4ccc(N5CCNCC5)cc4oc3=O)cn2c1`, the values for the EC1.5 in test [1] and in test [2] were 140 nM and 160 nM, respectively.

Take `COc1ccc(-c2cn3ccc(N4CCNCC4)cc3nc2=O)cc1OC`: the EC1.5 in test [1] and in test [2] was > 10000 nM in each case. In addition, in test [3], the fold change (FC) came out at 1.

`Cc1cn2cc(-c3cc4ccc(N5CCC(N(C)C)CC5)cc4oc3=O)nc2c(C)n1`: the EC1.5 in test [1] turned out to be 11 nM; in test [2] it was 61 nM.

Take `COc1ccc(-c2cc3ccc(N4CCNCC4)cc3c(=O)o2)cc1OC`: the results for the EC1.5 in test [1] and in test [2] were 80 nM and 290 nM, respectively. Further, the fold change (FC) in test [3] worked out at 1.6.

On to `Cc1cn2cc(-c3cc4ccc(C5CCN(C)CC5)cc4oc3=O)nc2c(C)n1`, for which the results for the EC1.5 in test [1] and in test [2] were 11 nM and 50 nM, respectively.

With `Cc1cn2cc(-c3cc4ccc(N5CCN(CCF)[C@@H](C)C5)cc4oc3=O)nc2c(C)n1`, the values for the EC1.5 in test [1] and in test [2] were 37 nM and 450 nM, respectively.

Regarding `COc1ccc(-c2cc3ccc(N4CCNCC4)cn3c(=O)n2)cc1OC`, the EC1.5 in test [1] and in test [2] was > 10000 nM in each case. Moreover, the fold change (FC) in test [3] turned out to be 1.

On to `Cc1cn2cc(-c3cc4ccc(N5CCN[C@H](C)C5)cc4oc3=O)nc2c(C)n1`, for which the EC1.5 in test [1] came out at 3 nM; in test [2], 13 nM.

`Cc1cn2cc(-c3cc4ccc(N5CCN(CCCF)[C@@H](C)C5)cc4oc3=O)nc2c(C)n1`: the EC1.5 in test [1] stood at 19 nM; in test [2], 60 nM.

For `Cc1cn2cc(-c3cc4ccc(N5CCNCC5)cc4oc3=O)ccc2n1`, the EC1.5 in test [1] amounted to 5 nM; in test [2] it was 66 nM.

`Cc1cn2cc(-c3cc4ccc(N5CCN[C@@H](C(C)C)C5)cc4oc3=O)nc2c(C)n1`: the EC1.5 in test [1] amounted to 23 nM; in test [2], 76 nM.

On to `COc1ccc(-c2cc3ccc(N4CCNCC4)cc3oc2=O)cc1OC`, for which the EC1.5 in test [1] is 620 nM; in test [2], > 10000 nM. Moreover, in test [3], the fold change (FC) is 1.3.

As for `COc1ccc(-c2cc(=O)n3cc(N4CCNCC4)ccc3c2)cc1OC`, the figures for the EC1.5 in test [1] and in test [2] were 920 nM and 2500 nM, respectively. Further, the fold change (FC) in test [3] is 1.6.

Regarding `O=c1oc2cc(N3CCNCC3)ccc2cc1-c1cn2ccccc2n1`, the values for the EC1.5 in test [1] and in test [2] were 380 nM and > 10000 nM, respectively. The fold change (FC) in test [3] came to 1.3.

In the case of `COc1ccc(-c2cc3ccc(N4CCNCC4)cc3oc2=O)cc1`, the results for the EC1.5 in test [1] and in test [2] were 2000 nM and > 10000 nM, respectively. In test [3], the fold change (FC) was 1.1.

Regarding `COc1ccc(-c2cc(=O)n3cc(N4CCNCC4)ccc3n2)cc1OC`, the EC1.5 in test [1] is 120 nM; in test [2], 830 nM. Moreover, the fold change (FC) in test [3] stood at 1.6.

In the case of `COc1ccc(-c2cc3ccc(N4CCNCC4)cc3c(=O)[nH]2)cc1OC`, the EC1.5 in test [1] was 1400 nM; in test [2], > 10000 nM. Also, in test [3], the fold change (FC) stood at 1.2.

On to `Cc1cn2nc(-c3cc(=O)n4cc(N5CCN6CCC[C@H]6C5)ccc4n3)cc2c(C)n1`, for which the EC1.5 came out at 120 nM in test [1] and 150 nM in test [2].

As to `Cc1cn2cc(-c3cc4ccc(N5CC[C@H]6CNC[C@H]65)cc4oc3=O)nc2c(C)n1`, the EC1.5 in test [1] was 28 nM; in test [2], 640 nM.

`Cc1cn2cc(-c3cc4ccc(N5CCNCC5)cc4oc3=O)cc2c(C)n1`: the EC1.5 was 4 nM in test [1] and 29 nM in test [2].

For `Cc1cn2nc(-c3cc(=O)n4cc(N5CCN[C@H](C)C5)ccc4n3)cc2c(C)n1`, the EC1.5 came out at 11 nM in test [1] and 71 nM in test [2].

The values above are taken from ChEMBL document CHEMBL4477216, “Discovery and Optimization of Small Molecule Splicing Modifiers of Survival Motor Neuron 2 as a Treatment for Spinal Muscular Atrophy” (J Med Chem, 2016).
